Source: PubChem (The Scripps Research Institute Molecular Screening Center)
In the library only some 1.9% were active in any assay of this set; here they are far more common.
CHRM4 PAM: potentiates acetylcholine response at human M4 receptor | P08173 | CHO-K1 hM4/Gqi5, Fluo-8 calcium fluorescence, ACh EC20; 0% = ACh EC20, 100% = maximal ACh | activation, % at 3 µM | 0.4% of 360,000 active;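 active means activation above its plate's cutoff, the mean activation of sample wells plus 3 SD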
Target sequence (P08173 whole entry, looked up): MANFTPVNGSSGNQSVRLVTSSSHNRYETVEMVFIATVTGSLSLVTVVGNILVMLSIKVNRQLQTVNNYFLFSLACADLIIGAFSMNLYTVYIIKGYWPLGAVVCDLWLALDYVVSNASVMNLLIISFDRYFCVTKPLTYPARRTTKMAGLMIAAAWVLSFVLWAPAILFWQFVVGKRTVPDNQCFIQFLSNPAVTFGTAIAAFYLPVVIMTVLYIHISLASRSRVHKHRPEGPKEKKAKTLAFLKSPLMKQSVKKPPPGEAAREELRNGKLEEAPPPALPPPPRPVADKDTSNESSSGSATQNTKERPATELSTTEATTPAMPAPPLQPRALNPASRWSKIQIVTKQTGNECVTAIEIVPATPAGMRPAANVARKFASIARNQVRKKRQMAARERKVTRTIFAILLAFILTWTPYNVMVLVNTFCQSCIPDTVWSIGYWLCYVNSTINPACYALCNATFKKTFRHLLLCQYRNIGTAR
CHRM4 antagonist: CHRM4 antagonism in calcium assay; P08173; CHO-hM4 cells, ACh EC80, Fluo-8 calcium fluorescence; inhibition, % at 3 µM; 0.73% of 360,000 active; AID 624125;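 active means inhibition above its plate's cutoff, the mean inhibition of sample wells plus 3 SD, cut at about 27% in these data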;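 further: 0% = acetylcholine EC80 with DMSO and 100% = DMSO without agonist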
M5 antag: antagonists of human muscarinic M5 receptor (CHRM5); P08912; CHO-hM5 cells, Fluo-8 calcium fluorescence, ACh EC80; inhibition, % at 3 µM; 0.59% of 360,000 active; AID 624040;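 active means inhibition above a per-plate cutoff, the mean of that plate's test compounds plus 3 SD, cut at about 27% in these data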;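 further: 0% = acetylcholine EC80 with DMSO and 100% = DMSO without agonist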
CHRM5 agonist: CHRM5 agonism in calcium assay | P08912 | CHO-K1 hM5 cells, Fluo-8 calcium fluorescence; 0% DMSO wells, 100% maximal acetylcholine response | activation, % at 3 µM | 0.19% of 360,000 active | AID 624037;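 active means activation above the run's mean over test compounds plus 3 SD, cut at about 23% in these data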;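 further: signal is peak over basal fluorescence ratio across the kinetic read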
CHRM4 agonist: agonists of human muscarinic M4 receptor (CHRM4). CHO-K1 hM4/Gqi5, Fluo-8 calcium fluorescence; vehicle 0%, full acetylcholine response 100%. activation, % at 3 µM. 0.14% of 360,000 active. AID 624127;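 active means activation above the run mean over all test wells plus 3 SD, cut at about 32% in these data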;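 further: peak over basal fluorescence ratio per well then scaled between controls; 0% = DMSO wells and 100% = acetylcholine at EC100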
CHRM5 PAM: potentiates acetylcholine response at human M5 receptor. P08912. CHO-K1 hM5, Fluo-8 calcium, ACh EC20 PAM; 0% = ACh EC20, 100% = ACh EC100. activation, % at 3 µM. 0.3% of 360,000 active;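 active means activation above the run cutoff, the mean activation of all test compounds plus 3 SD, cut at about 18% in these data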
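system = human M5 receptor in CHO-K1 cells | reagent = EC20 acetylcholine as agonist stimulus | compound dosing = single-point, 3 µM nominal | incubation = Fluo-8 loading 80 min at 37 °C plus 30 min room temperature | detection = Fluo-8 calcium dye fluorescence, kinetic read | benchmarks = low control EC20 acetylcholine (0%), high control EC100 acetylcholine (100%)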
Numbers without * were called inactive.

SMILES	CHRM4 PAM	CHRM4 antagonist	M5 antag	CHRM5 agonist	CHRM4 agonist	CHRM5 PAM
CCCN(CCC)Cc1cc(=O)oc2cc(C)cc(C)c12	-5	-6	0	-4	-2	3
Cc1cc(SCC(=O)N(C)CC(=O)Nc2ccc(F)cc2)nc2ccccc12	21*	-5	-4	2	4	10
Cc1c(C(=O)NCc2ccc([N+](=O)[O-])cc2)sc(=O)n1Cc1ccc2c(c1)OCO2	-10	5	8	25*	21	-13
CSc1cccc(N2C(=O)C3CCCN3C2=S)c1 (stereo not drawn)	2	-10	-4	1	7	-3
CC(C)(C)c1ccc(NC(=O)Nc2ccc(F)cc2)cc1	-20	51*	79*	2	31	-16
CCOC(=O)c1sc(NC(=O)Nc2ccccc2)cc1C	-7	15	46*	5	18	-19
Cc1cc2cc(CNC(=O)c3ccc(S(=O)(=O)N4CCCCC4)cc3)ccc2n1C	-7	16	0	2	6	-8
Cc1ccc(C2CC(c3ccccc3)=NN2C(=S)Nc2ccccc2)o1 (stereo not drawn)	-11	39*	-2	4	7	2
CCCc1c(-c2cccc(Br)c2)ncn1Cc1cccc(-c2ccccc2)c1	-14	6	13	0	3	-13
COc1ccc(-c2oc3c(c2C#CC(C)(C)O)C(OCCO)CC3)cc1 (stereo not drawn)	7	-9	-3	-3	1	-2
O=C(c1ccccc1)N1N=C(c2ccc(F)cc2)CC1(O)C(F)(F)F (stereo not drawn)	-1	1	2	-5	-1	-1
CCOC(=O)/C=c1\s/c(=C\c2ccc(C(F)(F)F)cc2)c(=O)n1CC(=O)NCc1ccco1	11	-4	-10	1	2	5
CC1Oc2ccccc2N(CC(=O)N2CCCCC2)C1=O (stereo not drawn)	17*	-24	4	-3	2	-2
Cc1c(C(=O)N(Cc2nccn2C)C(C)C)oc2c(F)cccc12	4	-16	10	-4	1	-1
O=C(CN(CCO)Cc1ccccc1)N1CCN(S(=O)(=O)c2ccccc2)CC1	2	1	-1	-3	0	1
N#CCC(=O)Nc1ccc(C(=O)OCC(=O)Nc2ccccc2Sc2ccccc2)cc1	-14	20	28*	3	24	-15
O=C(CNC(=O)OCc1ccccc1)NCC(=O)Oc1ccc([N+](=O)[O-])cc1	1	0	16	0	2	-5
COc1ccc(Nc2nc(Nc3ccc(OC)cc3)nc(-n3[nH]c(=O)c(C)c3C)n2)cc1	-9	28*	31*	-3	10	-17
COc1ccc(-c2nc(-c3cccc(C(F)(F)F)c3)no2)cc1OC	30*	-1	-5	-1	1	0
Cn1c(SCC(=O)NC2CCCC2)nnc1-c1ccncc1	2	-2	-11	-1	0	-10
O=C1CCC(=O)N1CC(=O)N1CCCc2ccccc21	-2	6	2	-4	0	5
COc1ccc(OCCC(=O)Nc2ccccc2)cc1	1	1	7	2	2	3
Nc1nc(SCC(=O)Nc2ccc(OC(F)(F)F)cc2)[nH]c(=O)c1NC(=O)c1ccc(Br)o1	10	-16	34*	-5	0	-11
COc1ccc(Cc2n[nH]c(=S)n2NC(=O)Nc2ccc(Cl)c(Cl)c2)cc1	-34	23	30*	6	14	-24
O=C(OCCN1C(=O)c2ccccc2C1=O)c1ccccc1	-1	7	3	-2	2	-2
SMILES	CHRM4 PAM	CHRM4 antagonist	M5 antag	CHRM5 agonist	CHRM4 agonist	CHRM5 PAM
c1cc2c(cc1CN1CCN(C3CCCCCC3)CC1)OCO2	-16	46*	9	-8	0	-14
Cc1cccc(C)c1NC(=O)CN1CCN(C(=O)CN2C(=O)NC3(CCCCC3C)C2=O)CC1 (stereo not drawn)	23*	-11	-1	2	1	1
CC(=O)c1cccc(NS(=O)(=O)c2cc(OCC(N)=O)c(C)cc2Cl)c1	0	1	-2	2	0	0
COc1cc(-c2cc(C(=O)NCc3ccco3)c3ccccc3n2)cc(OC)c1OC	-8	6	13	1	15	-11
O=C(NCCCCCCNC(=O)c1ccccc1O)c1ccccc1O	-16	9	28*	6	22	-19
CC1=CC(C)(C)N2C(=O)C(=O)c3cc(OC(=O)c4ccco4)cc1c32	-11	-1	9	36*	20	-12
Cc1c(C)c(C)c(C(=O)C2CCN(c3ccc([N+](=O)[O-])cn3)CC2)c(C)c1C	-15	-6	-5	0	1	5
CCCc1cc(=O)[nH]c(SCC(=O)NC2(C#N)CCCCC2)n1	23*	-11	1	0	0	9
CC1CCCCN1CC(=O)NC(c1ccccc1)c1ccccc1 (stereo not drawn)	-19	8	9	-10	-1	-10
CC(C)C[C@H]1CNC(=S)N1CC1CCN(CC2CCC(C(C)(C)C)CC2)CC1 (stereo partly drawn)	-17	50*	35*	-3	4	-20
COc1ccc(CN2C[C@@H](CO)O[C@@H](n3cnc4c(N5CCCC5)ncnc43)C2)cc1	17*	-23	4	-2	2	-3
CN1C[C@@H]2C(c3ccccc3)C3(c4cccnc4)CC2(C3)[C@H]1c1ccccc1 (stereo partly drawn)	-15	57*	31*	-10	0	-41
COc1cccc(CNCCc2c[nH]c3ccccc23)c1OCc1ccccc1	-20	21	29*	8	38*	-19
COc1ccc(-c2nc(CS(=O)(=O)CC(=O)NCc3ccc4c(c3)OCO4)c(C)o2)cc1	12	-11	-27	-2	0	26*
COc1ccc(C(=O)Nc2ccccc2C(=O)N2CCOCC2)cc1OC	-2	-10	6	1	2	2
O=C(C[C@H]1C/C=C\CCCC(=O)OC[C@H]2CCCN2C1=O)NCCO	-5	13	13	-2	9	-4
Cc1ccc[n+](CC(=O)Nc2cc(C(F)(F)F)ccc2Cl)c1	0	1	-3	-7	0	1
COC(=O)[C@]1(C)CCC[C@@]2(C)C3CC[C@]4(OC(C)=O)C[C@@]3(CCC21)CC4=O (stereo partly drawn)	0	5	15	-1	10	-25
Cc1cccc(-n2ncc3c(N4CCOCC4)ncnc32)c1	7	-11	-4	3	6	-1
